Measured values taken from ChEMBL document CHEMBL1155020, “Trithiocarbonates as a novel class of HDAC inhibitors: SAR studies, isoenzyme selectivity, and pharmacological profiles” (J Med Chem, 2008).
pIC50, pKi: −log10 of the molar value. Active and inactive are the calls of the source. No cut-off for these calls is given here.

Key:
HeLa [1] = assay: Cytotoxicity against human HeLa cells after 72 hrs by alamar blue assay; format: functional, cell-based
Summary of the method: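 HeLa cells were seeded at densities allowing growth through 72 h of compound exposure at 37 °C, 5% CO2. Viability was read by Alamar Blue (resazurin) reduction. Replicate assays were averaged, and IC50 was taken from concentration-effect curves.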

[2] = target: T1, Histone deacetylase (Homo sapiens) (UniProt Q13547+O15379+Q9UBN7+Q92769+Q9UQL6+Q8WUI4+Q9BY41+Q96DB2+P56524+Q9UKV0+Q969S8); assay: Inhibition of nuclear HDAC isolated from human HeLa cells at 30 uM; format: cell-free
Histone deacetylase 1 [3] = target: T2, Histone deacetylase 1 (Homo sapiens, UniProt Q13547); assay: Inhibition of recombinant HDAC1 expressed in HEK293 cells; format: cell-based
[4] = target: T3, Protein deacetylase HDAC6 (Homo sapiens, UniProt Q9UBN7); assay: Inhibition of recombinant HDAC6 expressed in HEK293 cells; format: cell-based
T3 sequence (Q9UBN7 whole entry): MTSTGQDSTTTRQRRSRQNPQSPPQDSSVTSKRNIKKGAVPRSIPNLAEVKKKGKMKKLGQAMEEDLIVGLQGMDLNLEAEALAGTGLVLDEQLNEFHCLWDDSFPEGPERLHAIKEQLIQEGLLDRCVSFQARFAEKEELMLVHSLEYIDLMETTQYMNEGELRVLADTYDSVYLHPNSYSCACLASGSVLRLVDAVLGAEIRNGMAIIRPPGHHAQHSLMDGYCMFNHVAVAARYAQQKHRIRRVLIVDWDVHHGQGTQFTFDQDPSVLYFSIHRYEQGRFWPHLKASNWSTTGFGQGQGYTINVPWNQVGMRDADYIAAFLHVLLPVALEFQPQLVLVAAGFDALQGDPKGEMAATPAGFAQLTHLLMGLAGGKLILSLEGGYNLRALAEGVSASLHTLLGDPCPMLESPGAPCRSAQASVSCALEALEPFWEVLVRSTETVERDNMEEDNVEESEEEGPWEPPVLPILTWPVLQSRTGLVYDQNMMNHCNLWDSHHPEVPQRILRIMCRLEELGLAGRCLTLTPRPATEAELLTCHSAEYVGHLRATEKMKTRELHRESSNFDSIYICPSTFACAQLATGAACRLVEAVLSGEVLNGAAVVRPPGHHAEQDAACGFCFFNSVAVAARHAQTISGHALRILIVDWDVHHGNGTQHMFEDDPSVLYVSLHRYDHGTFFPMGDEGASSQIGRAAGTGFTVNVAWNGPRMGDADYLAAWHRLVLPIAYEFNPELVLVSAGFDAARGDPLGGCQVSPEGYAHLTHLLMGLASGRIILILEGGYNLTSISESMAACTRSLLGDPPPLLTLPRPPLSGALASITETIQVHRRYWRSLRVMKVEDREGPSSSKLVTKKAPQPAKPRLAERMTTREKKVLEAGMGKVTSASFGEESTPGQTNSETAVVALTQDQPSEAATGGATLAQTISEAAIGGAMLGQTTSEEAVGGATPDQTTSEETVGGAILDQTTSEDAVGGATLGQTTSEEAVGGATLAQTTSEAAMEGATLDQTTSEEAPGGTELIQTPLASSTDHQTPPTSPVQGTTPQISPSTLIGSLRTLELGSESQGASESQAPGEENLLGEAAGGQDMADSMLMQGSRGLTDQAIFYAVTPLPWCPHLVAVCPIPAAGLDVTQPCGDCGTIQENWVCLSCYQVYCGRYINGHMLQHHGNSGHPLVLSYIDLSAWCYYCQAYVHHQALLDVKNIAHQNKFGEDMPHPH

Histone deacetylase [5] = assay: Inhibition of nuclear HDAC isolated from human HeLa cells; format: cell-based
Histone deacetylase [6] = assay: Inhibition of HDAC in human HeLa cells; format: cell-based
Histone deacetylase [7] = assay: Inhibition of HDAC in human HeLa cells assessed as induction of histone H3 hyperacetylation after 24 hrs; format: cell-based
[8] = target: T1, Histone deacetylase (Homo sapiens); assay: Inhibition of HDAC in human RKO cells assessed as induction of histone H3 serine 10 phosphorylation at 1 to 10 uM after 24 hrs by Western blotting; format: cell-based
Summary of the method: (§1)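 RKO cells were treated for 24 h with compound at 1, 3 and 10 µM. Lysates were run on SDS-PAGE and Western blots probed for histone H3 S10 phosphorylation and histone H3 K1-20 acetylation, with β-actin reprobe as control.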

[9] = target: T1, Histone deacetylase (Homo sapiens); assay: Inhibition of HDAC in human RKO cells assessed as induction of histone H3 lysine 1 to 20 hyperacetylation at 1 to 10 uM after 24 hrs by Western blotting; format: cell-based; summary of the method: as §1
[10] = target: T1, Histone deacetylase (Homo sapiens); assay: Inhibition of nuclear HDAC isolated from human HeLa cells at 32 uM; format: cell-free
Histone deacetylase 1 [11] = target: T2, Histone deacetylase 1; assay: Inhibition of recombinant HDAC1 expressed in HEK293 cells at 32 uM; format: cell-based
[12] = target: T4, Protein deacetylase HDAC6 (Homo sapiens) (UniProt Q9UBN7); assay: Inhibition of recombinant HDAC6 expressed in HEK293 cells at 32 uM; format: cell-based
T4 sequence (whole entry): T3 sequence (Q9UBN7 whole entry)

[13] = target: T1, Histone deacetylase (Homo sapiens); assay: Inhibition of HDAC in human HeLa cells at 32 uM; format: cell-based
Summary of the method: (§2)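 HeLa cells were seeded at 5 × 10^3/well, grown for 24 h, and exposed to compound for 3 h. Cell-permeable Boc-K(Ac)-AMC was added for a further 3 h. Lysis/developer buffer containing trypsin and 10 µM TSA followed, with 3 h incubation. AMC fluorescence was read at ex 355/em 460 nm, and % inhibition was given at the stated concentration.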

[14] = target: T3, Protein deacetylase HDAC6; assay: Inhibition of recombinant HDAC6 expressed in HEK293 cells using variable substrate concentration by Lineweaver-Burke plot; format: cell-based
Summary of the method: (§3)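 Inhibitor was used at 1/4, 1/2, 1, 2 and 4 times the IC50-derived concentration. Ki was obtained from Lineweaver-Burk plots, with y-axis intersection indicating substrate competition.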

[15] = target: T4, Protein deacetylase HDAC6 (Homo sapiens); assay: Inhibition of HDAC6 in human A549 NSCLC cells assessed as induction of alpha-tubulin hyperacetylation at 10 uM after 24 hrs by Western blotting; format: cell-based
Summary of the method: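 A549 NSCLC cells were exposed to compound for 24 h and lysed. Western blots were probed for acetylated α-tubulin and acetylated histone H3 K1-20, then reprobed with histone H3 and α-tubulin antibodies as controls.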

HeLa [16] = assay: Cytotoxicity against human HeLa cells at 50 uM after 72 hrs by alamar blue assay; format: functional
[17] = target: T1, Histone deacetylase (Homo sapiens); assay: Inhibition of HDAC in human HeLa cells assessed as induction of p21waf1 at 50 uM after 24 hrs by Western blotting; format: cell-based
Summary of the method: (§4)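 HeLa cells were treated with compound at 5 and 50 µM for 24 h, then lysed in Tris pH 8 RIPA-type buffer. Equal protein amounts were separated by SDS-PAGE and blotted to PVDF. Blots were probed for acetylated histone H3 K1-20 and p21waf1, then reprobed for β-actin as loading control.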

[18] = target: T1, Histone deacetylase (Homo sapiens); assay: Inhibition of HDAC in human HeLa cells assessed as induction of histone H3 hyperacetylation at 50 uM after 24 hrs by Western blotting; format: cell-based; summary of the method: as §4
RKO [19] = assay: Cytotoxicity against arrested non proliferative human RKO cells after 24 hrs; format: functional, cell-based; conditions: in the assay text read “after 72 hrs” for “after 24 hrs”
Summary of the method: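 Alamar Blue (resazurin) read-out of metabolic activity. RKO p21waf1 transfectant cells were arrested by inducing p21waf1 with 10 µM ponasterone A for 24 h, then seeded at 2 × 10^4 cells/well and treated with compound. IC50 was taken from the concentration-effect curve.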

RKO [20] = assay: Induction of apoptosis in human RKO cells assessed as accumulation at subG1 phase by flow cytometry; format: functional, cell-based
Summary of the method: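 RKO cells were seeded at 5 × 10^5 per 10 cm dish and grown for 24 h in log phase. They were then exposed to compound at 1 and 10 µM for 24 h. Flow cytometry assigned cells to subG1 (apoptosis), G1 (2N), S and G2/M (4N).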

RKO [21] = assay: Induction of apoptosis in human RKO cells at 10 uM after 24 hrs by flow cytometry
Histone deacetylase 1 [22] = target: T2, Histone deacetylase 1; assay: Inhibition of recombinant HDAC1 expressed in HEK293 cells using variable substrate concentration by Lineweaver-Burke plot; format: cell-based; summary of the method: as §3
Histone deacetylase 1 [23] = target: T2, Histone deacetylase 1; assay: Inhibition of recombinant HDAC1 expressed in HEK293 cells at 30 uM; format: cell-based
[24] = target: T1, Histone deacetylase (Homo sapiens); assay: Inhibition of HDAC in human HeLa cells at 50 uM; format: cell-based; summary of the method: as §2

T2 sequence (Q13547 whole entry): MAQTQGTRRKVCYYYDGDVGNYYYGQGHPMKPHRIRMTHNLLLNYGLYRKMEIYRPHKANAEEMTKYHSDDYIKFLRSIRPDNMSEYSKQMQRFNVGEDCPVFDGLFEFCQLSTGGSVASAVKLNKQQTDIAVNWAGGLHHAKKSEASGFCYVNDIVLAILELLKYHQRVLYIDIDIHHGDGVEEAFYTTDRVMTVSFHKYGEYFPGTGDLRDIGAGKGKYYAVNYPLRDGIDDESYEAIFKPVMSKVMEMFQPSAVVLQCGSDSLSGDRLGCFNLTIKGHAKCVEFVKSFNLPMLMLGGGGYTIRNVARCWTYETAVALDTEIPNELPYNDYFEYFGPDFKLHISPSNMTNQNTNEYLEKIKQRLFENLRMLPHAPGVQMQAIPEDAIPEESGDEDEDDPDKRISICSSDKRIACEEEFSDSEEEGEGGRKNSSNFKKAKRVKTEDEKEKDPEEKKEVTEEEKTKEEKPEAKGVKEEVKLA

pIC50 (Histone deacetylase 1 [3]) | pIC50 [4] | IC50 (Histone deacetylase [5]) | IC50 (Histone deacetylase [6]) | pIC50 (Histone deacetylase [6]) | SMILES | pIC50 (HeLa [1]) | also measured
– | – | – | – | – | CCNC(=S)NCC(=O)c1ccc(OC)cc1 | 5.24 | inhibition [2]: -6%
6.12 | 6.60 | 38 nM | 9840 nM | – | CCSC(=S)SCC(=O)c1ccc(CC(=O)NCc2ccccc2)s1 | 6.15 | EC50 (Histone deacetylase [7]): 2400 nM; Activity [8]: Active; Activity [9]: Active
– | – | – | – | – | COc1ccc(C(=O)CSC(=S)N2CCOCC2)cc1 | – | inhibition [10]: 2%; inhibition (Histone deacetylase 1 [11]): 0%; inhibition [12]: -2%; inhibition [13]: 0%
– | – | – | – | – | CCSC(=S)SCC(=O)c1ccn(S(=O)(=O)c2ccccc2)c1 | – | pKi [14]: 6.85
5.91 | 7.19 | 120 nM | 964 nM | – | CCSC(=S)SCC(=O)c1cccc(NC(=O)c2ccccc2)c1 | 5.08 | pKi [14]: 6.96; Activity [15]: Active
– | – | – | – | – | CCSC(=S)NCC(=O)c1ccc(OC)cc1 | – | inhibition [10]: -3%; inhibition [12]: -8%; inhibition at 50 µM (HeLa [16]): 26%
6.30 | 6.37 | 14 nM | 1860 nM | – | CCSC(=S)SCC(=O)c1cccc(S(=O)(=O)Nc2ccc3c(c2)OCO3)c1 | 5.04 | Activity [17]: Active; Activity [18]: Active
5.16 | 5.90 | 375 nM | – | 4.09 | CCSC(=S)SCC(=O)c1ccc(C)cc1 | – | EC50 (Histone deacetylase [7]): 4800 nM; Activity (RKO [19]): Active; Activity (RKO [20]): Active; Activity (RKO [21]): Active
6.41 | 6.69 | 18 nM | 624 nM | – | CCSC(=S)SCC(=O)c1ccc(CC(=O)NCCOc2ccccc2)s1 | 5.24 | pKi (Histone deacetylase 1 [22]): 6.34
– | 5.84 | 79 nM | – | – | CCSC(=S)SCC(=O)c1ccc(C(=O)Nc2ccc(Cl)cc2)cc1 | – | inhibition at 50 µM (HeLa [16]): 0%; inhibition (Histone deacetylase 1 [23]): 1%
6.26 | 6.36 | 8 nM | 683 nM | – | CCSC(=S)SCC(=O)c1ccc(-c2ccc(CNc3cnc4ccccc4c3)cn2)s1 | 5.57 | EC50 (Histone deacetylase [7]): 4800 nM; Activity (RKO [21]): Active
– | – | – | – | – | CCSC(=S)OCC(=O)c1ccc(OC)cc1 | 5.52 | inhibition [10]: 16%; inhibition (Histone deacetylase 1 [11]): 6%; inhibition [12]: 16%; inhibition [24]: 28%
5.27 | 5.69 | 110 nM | – | – | CCSC(=S)SCC(=O)c1cccc(S(=O)(=O)N(C)c2ccc(OC)cc2)c1 | – | inhibition at 50 µM (HeLa [16]): 43%
6.27 | 7.05 | 386 nM | 26200 nM | – | CCOC(=S)SCC(=O)c1ccc(NC(C)=O)cc1 | 5.44 | EC50 (Histone deacetylase [7]): 2900 nM; Activity [8]: Active; Activity [9]: Active; Activity (RKO [21]): Active
6.60 | 6.94 | 10 nM | 7530 nM | – | CCSC(=S)SCC(=O)c1ccc(CC(=O)Nc2ccc(OC)cc2)s1 | 5.18 | EC50 (Histone deacetylase [7]): 760 nM
6.05 | 6.76 | 26 nM | 600 nM | – | CCSC(=S)SCC(=O)c1ccc(CC(=O)NCc2ccc(OC)cc2)s1 | 5.84 | –
4.73 | 6.22 | 40 nM | 1190 nM | – | CCSC(=S)SCC(=O)c1ccc(NC(=O)Nc2ccccc2)cc1 | 4.69 | –
5.94 | 6.38 | 174 nM | 865 nM | – | CCSC(=S)SCC(=O)c1ccc(NC(=O)c2cccnc2)cc1 | 5.29 | –

SMILES | pIC50 (Histone deacetylase 1 [3]) | pIC50 [4] | IC50 (Histone deacetylase [5]) | IC50 (Histone deacetylase [6]) | pIC50 (Histone deacetylase [6]) | pIC50 (HeLa [1]) | also measured
CCSC(=S)SCC(=O)c1ccc(CCNC(C)=O)cc1 | 6.22 | 6.99 | 587 nM | 1480 nM | – | 4.89 | –
